Bridges are numbered along the chain shown (N, C = ends). Where no end group is shown, it is not given here.
Experiments:
[1] = system: tested Gram-positive bacteria; test: Geometric mean of MICs and TI, Gram-positive bacteria; type: cell-based; settings: geometric mean of the MICs against tested Gram-positive bacteria
Outline: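 Broth dilution against S. aureus NCTC 10788, MRSA NCTC 12493 and E. faecalis NCTC 12697. Overnight cultures subcultured to OD550 0.23 (about 1×10^8 cfu/ml), then diluted to 5×10^5 cfu/ml. Test compound at 1–128 μM, 37 °C, 18 h, growth read at 550 nm. MIC = lowest concentration with no growth. Three independent runs in triplicate. Geometric mean taken across the MICs.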

[2] = Secondary structure analysis by CD spectrometry; type: physicochemical; settings: for α helix (%) NH4AC: 50 µM peptide in 10 mM NH4AC; for α helix (%) NH4AC / α helix (%) TFE: CD 190 to 260 nm, K2D3 estimate; for α helix (%) TFE: 50 µM peptide in 50 % TFE (v/v, in 10 mM NH4AC)
Outline: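 CD spectra of test compound (final 50 µM) in 10 mM ammonium acetate, in 50 % TFE (v/v, in 10 mM ammonium acetate), or with LPS O26:B6 (100 µM) in 10 mM ammonium acetate. Scanned 190–260 nm at 100 nm/min, 1 nm bandwidth, 0.5 nm data pitch. Helix content estimated with K2D3.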

E. coli 2340 [3] = test: Salt sensitivity assay; type: cell-based, Escherichia coli; settings: three independent repeats
Outline: (§1)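 MIC/MBC measured in MHB supplemented with salts, including 150 mM NaCl, 2 mM CaCl₂ or 1 mM MgCl₂. Gram-negative cultures subcultured to OD550 0.4, then diluted to 5×10^5 cfu/ml. Test compound 1–128 μM, 37 °C, 18 h, growth at 550 nm. MBC: wells spotted on agar for 18 h at 37 °C; lowest concentration with no colonies. Three independent repeats.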

[4] = system: E. coli plasmid DNA (pBR322); test: DNA binding assay; parameters: species or system Escherichia coli; settings: 100 ng plasmid DNA, 37 °C, 1 h, agarose gel electrophoresis
Outline: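 Gel retardation: test compound (final 1–32 μM) incubated with 100 ng E. coli plasmid DNA at 37 °C for 1 h. Buffer: 1 mM EDTA, 10 mM Tris-HCl pH 8.0, 5 % glucose, 50 μg/ml BSA, 20 mM KCl. Resolved by agarose gel electrophoresis in 1 × TAE. A known DNA-binding peptide at equal concentrations served as control.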

tested E. coli strains = test: ONPG assay, inner membrane permeabilisation; type: cell-based, Escherichia coli; settings: E. coli 8739
Outline: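 E. coli grown in LB with 2 % lactose to log phase, then pelleted. Incubated with test compound while absorbance at 460 nm was monitored continuously at 37 °C. Untreated cells, melittin and solvent-only groups included. Three independent runs, three replicates each.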

E. coli 2340 [5] = test: In vivo antibacterial study, G. mellonella larvae model; parameters: species or system Galleria mellonella; settings: five days; 10, 20, 40 mg/kg; ten larvae per group
Outline: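 Galleria mellonella larvae injected in the last right proleg with E. coli suspension (1×10^7 CFU/ml). Test compound given 1 h later at 10, 20 or 40 mg/kg. Larvae kept at 37 °C for five days, survival scored daily, ten larvae per group. Rifampin 20 mg/kg was the positive control and sterile PBS the negative control. Three independent experiments.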

E. coli 8739 = test: Salt sensitivity assay; type: cell-based, Escherichia coli; settings: three independent repeats
Outline: as §1

[6] = system: E. coli 8739, E. coli 13846, and E. coli 2340; test: Time-killing kinetic assay; type: cell-based, Escherichia coli
Outline: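 E. coli at 10^6 CFU/ml mixed with test compound at 1×, 2× or 4× MIC. 10 µl aliquots taken into PBS at 0, 5, 10, 20, 30, 60, 90, 120 and 180 min and plated on agar. Colonies counted after 24 h incubation. Three independent sessions, three replicates each.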

[7] = system: three tested E. coli strains; test: NPN assay, outer membrane permeabilisation; type: cell-based, Escherichia coli; settings: 1 × MIC, 2 × MIC, 4 × MIC; 37 °C, 2 h
Outline: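 Log-phase E. coli pelleted at 3000g for 10 min and washed three times in 5 mM HEPES pH 7.2 with 5 mM glucose. Resuspended at 1×10^7 CFU/ml with NPN and test compound at 1×, 2× or 4× MIC. Incubated at 37 °C for 2 h, then fluorescence read at […]. Melittin set 100 % and buffer 0 % permeability. Three independent runs.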

E. coli 13846 = test: Salt sensitivity assay; type: cell-based, Escherichia coli; settings: three independent repeats
Outline: as §1

FFPKVAGVAAKV_KK_FCTISKKC (disulfide) [des-Leu^13, Ala^16-[Lys^4]brevinin−1pl]
GM G+ [1]: 256 µM
α helix (%) NH4AC [2]: 34.65%
α helix (%) TFE [2]: 95.28%

FFPKVAGVAAKVLKKFCTISKKC (disulfide 17-23 (inferred)) [des-Ala^16-[Lys^4]brevinin−1pl]
MBC (E. coli 2340 [3]; 4 µM FeCl3 in MHB medium): 4 /4
MIC (E. coli 2340 [3]; 4 µM FeCl3 in MHB medium): 4 /4
MBC (E. coli 2340 [3]; 6 µM NH4Cl in MHB medium): 4 /4
MIC (E. coli 2340 [3]; 6 µM NH4Cl in MHB medium): 4 /4
MBC (E. coli 2340 [3]; 8 µM ZnCl2 in MHB medium): 4 /4
MIC (E. coli 2340 [3]; 8 µM ZnCl2 in MHB medium): 4 /4
MBC (E. coli 2340 [3]; 1 mM MgCl2 in MHB medium): 8 /8
MIC (E. coli 2340 [3]; 1 mM MgCl2 in MHB medium): 8 /8
MBC (E. coli 2340 [3]; 2 mM CaCl2 in MHB medium): 16 /16
MIC (E. coli 2340 [3]; 2 mM CaCl2 in MHB medium): 16 /16
MBC (E. coli 2340 [3]; 4.5 mM KCl in MHB medium): 2 /2
MIC (E. coli 2340 [3]; 4.5 mM KCl in MHB medium): 2 /2
MBC (E. coli 2340 [3]; 150 mM NaCl in MHB medium): 4 /4
MIC (E. coli 2340 [3]; 150 mM NaCl in MHB medium): 4 /4
MBC (E. coli 2340 [3]; Control, MHB medium): 4 /4
MIC (E. coli 2340 [3]; Control, MHB medium): 4 /4
GM G+ [1]: 80.63 µM
concentration of complete retardation of plasmid DNA [4]: 16 µM
changes in OD values in the ONPG assay (release of cytoplasmic beta-galactosidase) (tested E. coli strains): did not induce obvious changes in OD values
α helix (%) NH4AC [2]: 31.95%
α helix (%) TFE [2]: 95.28%
α helix content in the presence of LPS ([2]; LPS (O26:B6, 100 µM) in 10 mM NH4AC, CD, K2D3 prediction): 95.44%
survival rate of infected larvae (E. coli 2340 [5]): 90%
MBC (E. coli 8739; 4 µM FeCl3 in MHB medium): 2 /2
MIC (E. coli 8739; 4 µM FeCl3 in MHB medium): 2 /2
MBC (E. coli 8739; 6 µM NH4Cl in MHB medium): 2 /2
MIC (E. coli 8739; 6 µM NH4Cl in MHB medium): 2 /2
MBC (E. coli 8739; 8 µM ZnCl2 in MHB medium): 2 /2
MIC (E. coli 8739; 8 µM ZnCl2 in MHB medium): 2 /2
MBC (E. coli 8739; 1 mM MgCl2 in MHB medium): 32 /32
MIC (E. coli 8739; 1 mM MgCl2 in MHB medium): 32 /32
MBC (E. coli 8739; 2 mM CaCl2 in MHB medium): 8 /8
MIC (E. coli 8739; 2 mM CaCl2 in MHB medium): 8 /8
MBC (E. coli 8739; 4.5 mM KCl in MHB medium): 2 /2
MIC (E. coli 8739; 4.5 mM KCl in MHB medium): 2 /2
MBC (E. coli 8739; 150 mM NaCl in MHB medium): 4 /4
MIC (E. coli 8739; 150 mM NaCl in MHB medium): 4 /4
MBC (E. coli 8739; Control, MHB medium): 2 /2
MIC (E. coli 8739; Control, MHB medium): 2 /2
bacteria eradication at 4 × MIC ([6]; 4 × MIC): almost immediate bacteria eradication upon contact
time to eradicate all cells ([6]; 10^6 CFU/ml, peptide 1 × MIC to 4 × MIC, sampled 0 to 180 min, colony count): ≤ 10 min
time to completely clear the bacteria ([6]; at their MICs, three types of E. coli): ≤ 1 h
outer membrane permeabilisation of the tested E. coli strains [7]: did not induce significant changes
MBC (E. coli 13846; 4 µM FeCl3 in MHB medium): 8 /8
MIC (E. coli 13846; 4 µM FeCl3 in MHB medium): 8 /8
MBC (E. coli 13846; 6 µM NH4Cl in MHB medium): 8 /8
MIC (E. coli 13846; 6 µM NH4Cl in MHB medium): 8 /8
MBC (E. coli 13846; 8 µM ZnCl2 in MHB medium): 8 /8
MIC (E. coli 13846; 8 µM ZnCl2 in MHB medium): 8 /8
MBC (E. coli 13846; 1 mM MgCl2 in MHB medium): 16 /16
MIC (E. coli 13846; 1 mM MgCl2 in MHB medium): 16 /16
MBC (E. coli 13846; 2 mM CaCl2 in MHB medium): 64 /64
MIC (E. coli 13846; 2 mM CaCl2 in MHB medium): 64 /64
MBC (E. coli 13846; 4.5 mM KCl in MHB medium): 8 /8
MIC (E. coli 13846; 4.5 mM KCl in MHB medium): 8 /8
MBC (E. coli 13846; 150 mM NaCl in MHB medium): 8
MIC (E. coli 13846; 150 mM NaCl in MHB medium): 4
MBC (E. coli 13846; Control, MHB medium): 4 /4
MIC (E. coli 13846; Control, MHB medium): 4 /4

— PMC11437748 (Computational and Structural Biotechnology Journal, 2024)
